# pIC50: −log10 of the molar value. Activity calls are given as the source filed them. The calls are words filed in the database; no cut-off is given here.
# Tests used:
# MDA-MB-231 [1] = test: Ratio of tamoxifen IC50 to compound IC50 for human MDA-MB-231 cells after 72 hrs by MTT assay; format: functional
# MCF7 [2] = test: Antiproliferative activity against human MCF7 cells after 72 hrs by MTT assay; format: functional, cell-based; conditions: MCF7, 72 h
# Method in brief: (§1)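 Cells were seeded in 96-well plates for 24 h, then exposed to a range of concentrations for 72 h in DMEM/F-12 with 5% FBS. DMSO vehicle controls were matched. MTT was added at 0.5 mg/ml for 2 h at 37 °C, solubilized in DMSO, and read at 570 nm. IC50 is the concentration giving 50% cell death relative to DMSO control. Mean ± SD, n = 6.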
# MCF7 [3] = test: Ratio of tamoxifen IC50 to compound IC50 for human MCF7 cells after 72 hrs by MTT assay; format: functional
# MCF7 [4] = test: Antiproliferative activity against human MCF7 cells at 5 uM after 72 hrs by MTT assay in presence of estradiol; format: functional, cell-based
# Method in brief: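 MCF-7 cells (ATCC) were maintained in DMEM/F-12 with 10% FBS at 37 °C and 5% CO2. They were seeded for 24 h, then treated with 5 µM test agent for 72 h in 5% FBS medium, with and without estradiol. Read-out was MTT absorbance at 570 nm, expressed as percent of control wells. Two experiments, each with six replicates; mean ± SD.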
# MCF7 [5] = test: Induction of apoptosis in human MCF7 cells assessed as caspase 3/7 activation after 72 hrs by luminescence assay; format: functional, cell-based
# Method in brief: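 MCF-7 cells were plated at 1×10^4 per well, incubated for 24 h, then treated for 72 h. Caspase-3/7 activity was measured with a Caspase-Glo luminogenic DEVD substrate, and luminescence was reported as relative light units. Compared with DMSO vehicle; mean ± SD, n = 6.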
# MDA-MB-231 [6] = test: Antiproliferative activity against human MDA-MB-231 cells after 72 hrs by MTT assay; format: functional, cell-based; conditions: MDA-MB-231, 72 h; method in brief: as §1
Compound,pIC50 (MCF7 [2]),pIC50 (MDA-MB-231 [6]),Ratio IC50 (MDA-MB-231 [1]),Ratio IC50 (MCF7 [3]),Activity (MCF7 [4]),Activity (MCF7 [5])
C/C(=C(\c1ccccc1)c1ccc(OCCN2CCN(C)CC2)cc1)c1ccccc1,5.17,4.98,2,2,Active,Active
C/C(=C(\c1ccccc1)c1ccc(OCCN2CCCCC2)cc1)c1ccccc1,4.26,4.13,–,–,–,–
C/C(=C(\c1ccccc1)c1ccc(OCCN2CCNCC2)cc1)c1ccccc1,< 4.00,< 4.00,–,–,–,–
CC/C(=C(\c1ccccc1)c1ccc(OCCN(C)C)cc1)c1ccccc1 [TAMOXIFEN],4.55,4.19,–,–,–,–

# Second part, led by results:
pIC50 (MCF7 [2]),pIC50 (MDA-MB-231 [6]),Compound,Ratio IC50 (MDA-MB-231 [1]),Ratio IC50 (MCF7 [3]),Activity (MCF7 [4]),Activity (MCF7 [5])
5.25,4.88,C/C(=C(\c1ccccc1)c1ccc(OCCN2CCNCC2)cc1)c1ccc(F)cc1,2,2,Active,Active
4.06,< 4.00,C/C(=C(\c1ccccc1)c1ccc(OCCN2CCN(C)CC2)cc1)c1ccc(F)cc1,–,–,–,–
4.78,4.37,C/C(=C(\c1ccccc1)c1ccc(OCCN2CCCCC2)cc1)c1ccc(F)cc1,–,–,–,–
